M1 antagonist: antagonists of rat M1 muscarinic receptor; P08482; CHO-M1 cells, Fluo-4 calcium, ACh EC80 antagonist mode; active compounds read low; B-score at 10 µM; 64,000 tested, 3.4% active; AID 628;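 active = calcium fluorescence response, raw or row-and-column corrected B-score, differing from the plate sample mean either way at a set confidence level, mostly lower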
MKP-1 inh: human dual specificity phosphatase 1 inhibition | recombinant MKP-1, OMFP hydrolysis fluorescence | 65,000 tested, 0.15% active | P28562 | inhibition, %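 (compounds tested at a single concentration somewhere between 10 and 100 µM)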;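 active = inhibition above about 50%, limit read from the data; inconclusive = inhibition over screen mean plus 3 SD, below that limit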;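 also: 0% = DMSO max control wells and 100% = wells with enzyme stopped by NaOH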
M1 ag: activates the M1 muscarinic receptor; B-score at 10 µM; 64,000 tested, 3% active; CHO-M1 cells, Fluo-4 calcium fluorescence, agonist mode; active compounds read high;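 active = fluorescence rise, raw or as B-score row- and column-corrected plate score, outside the 99.7% band of its plate's samples, either direction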
Cdc25B block: inhibitors of human Cdc25B phosphatase; P30305; recombinant Cdc25B, OMFP fluorescence Ex485/Em525; inhibition, %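 (compounds tested at 10 µM final in the well)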; 65,000 tested, 0.1% active; in the data active = inhibition above about 50%
Target sequence (P30305 whole entry, looked up): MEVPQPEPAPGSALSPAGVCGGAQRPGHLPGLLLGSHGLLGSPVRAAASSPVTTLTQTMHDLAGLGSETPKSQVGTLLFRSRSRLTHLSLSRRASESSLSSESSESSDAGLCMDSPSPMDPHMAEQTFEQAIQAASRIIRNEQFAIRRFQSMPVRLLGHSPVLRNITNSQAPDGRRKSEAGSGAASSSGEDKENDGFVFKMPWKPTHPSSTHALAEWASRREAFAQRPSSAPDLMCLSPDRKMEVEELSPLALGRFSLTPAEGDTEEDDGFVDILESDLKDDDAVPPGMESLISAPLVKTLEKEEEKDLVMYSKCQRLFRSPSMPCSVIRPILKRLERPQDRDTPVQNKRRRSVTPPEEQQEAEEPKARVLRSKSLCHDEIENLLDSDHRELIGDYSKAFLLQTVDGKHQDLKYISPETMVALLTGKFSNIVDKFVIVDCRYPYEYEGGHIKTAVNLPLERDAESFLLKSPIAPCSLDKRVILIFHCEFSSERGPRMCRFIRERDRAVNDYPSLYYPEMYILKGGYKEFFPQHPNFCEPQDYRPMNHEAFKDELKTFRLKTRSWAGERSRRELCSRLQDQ
HER2 expr 66K: lowers expression of human Her2 kinase. 65,000 tested, 0.69% active. HER2 level % of control, % at 10 µM. SKBR-3 HER2 protein level, AlphaScreen, 18-24 h; active compounds read low;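 active = HER2 level under 5% of the carrier-only control; inconclusive = no clear call, values can overlap the other calls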;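 also: 100% = DMSO carrier and 0% = 500 nM PU-H71 HSP90 inhibitor; lower value means stronger loss of Her2 protein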
HEK293 NFkB inh: lowers PMA/ionomycin-induced NF-kB signal in HEK293 cells; AID 465; 62,000 tested, 0.21% active; HEK-293 NF-kB luciferase reporter, luminescence; inhibition, % at 3 µM;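 active = inhibition above the mean of all tested compounds plus 3 SD, cut at about 40% in these data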;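 also: 0% = stimulated DMSO wells and 100% = 10 µM reference inhibitor 5653914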
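System: NF-kB luciferase reporter HEK-293 cells | Replication: Single test | Control set: DMSO vs reference inhibitor | Evaluation: % inhibition | Schedule: 1 h pretreatment, 16 h stimulation, 37 °C | Probe or stimulus: PMA with ionomycin | Compound dosing: One dose, 3 µM | Detection: Luciferase luminescence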
M1 agonist conf: confirmation of rat M1 muscarinic receptor agonists. shares compounds with M1 ag. CHO-M1 cells, Fluo-4 calcium fluorescence, agonist mode; actives lie on both sides. fluorescence change (max-min) at 10 µM. 1,700 tested, 19% active. AID 1488;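 active = fluorescence change differs from the solvent-only DMSO control mean at a set confidence level in both duplicate runs; inconclusive = differs from solvent-only control mean in just one of two runs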;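 also: an EC20 dose of acetylcholine follows compound addition during the same imaging run; raw fluorescence intensity difference in instrument units with no normalization to controls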
M4 agonist ctr: activates rat M4 receptor in counter-screen for M1 agonists. fluorescence change (max-min) at 10 µM. AID 1741. CHO M4/Gqi5 cells, Fluo-4 calcium fluorescence, agonist mode; actives lie on both sides. 1,700 tested, 9% active. shares compounds with M1 ag;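 active = fluorescence change differing from the plate's solvent-only control wells at 99.7% confidence in both duplicates, whether higher or lower; inconclusive = differs from solvent controls in only one of two duplicates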
Starred values were filed as active, the others as inactive; ? = inconclusive; . = no result shown. In the library only some 6.8% were active in any assay of this set; here they are far more common.

SMILES	M1 antagonist	MKP-1 inh	M1 ag	Cdc25B block	HER2 expr 66K	HEK293 NFkB inh	M1 agonist conf	M4 agonist ctr
Cc1ccc2c(C)nc(NC3=NCN(Cc4ccccc4)CN3)nc2c1	-1.32	16.1	-0.18	-6.3	104.7	-3.0	.	.
CC(=O)Nc1ccc(S(=O)(=O)Nc2nc3ccccc3nc2Sc2nncn2C)cc1	0.301	12.8	42.6*	-6.2	67.5	15.2	55*	12.2
Cc1nc2ccc(NC(=O)c3ccc(S(=O)(=O)N4CCOCC4)cc3)cc2s1	0.48	3.2	-0.711	-12.3	.	.	.	.
Clc1c(CSc2nc3ccccc3o2)nc2ccccn12	-1.16	-5.5	21.1*	-13.6	83.5	-31.7	2.12	-22.8
Cc1cc2ncn(C3CC(=O)N(Cc4ccccc4)C3=O)c2cc1C (configuration not stated)	-0.587	26.3	5.78*	-14.1	75.8	5.3	?	-18.1
O=C(COc1ccccc1)Nc1ccccc1C(=O)NCc1ccco1	-0.428	7.0	6.67*	2.9	87.3	11.3	?	-42.1
Cc1[nH]c2ccc(-c3nnc(SCC(=O)N4CCCc5ccccc54)o3)cc2c1C	-1.13	13.7	44.7*	12.4	86.2	1.1	?	-40.8
CCCCCC(=O)Nc1ccc(N2CCN(S(C)(=O)=O)CC2)cc1	-0.425	-2.2	-2.27*	-9.9	94.9	14.1	-0.163	-14.9
COc1ccc(-n2nc3c(c2NC(=O)c2cc4ccccc4oc2=O)CS(=O)(=O)C3)cc1	1.26	27.7	-0.509	-0.5	110.5	14.6	.	.
CC(C)OCCCn1c(=NC(=O)c2ccncc2)c(C#N)cc2c(=O)n3ccccc3nc21	-1.61	-0.6	25.4*	1.8	86.8	25.3	219*	?
COc1ccc2nc3c(cc2c1)c(NC(=O)C1CCCO1)nn3CC(C)C (configuration not stated)	-0.82	-9.3	4.27*	-4.6	69.5	7.4	3.29	-23.5
CCCCNC(=O)CC1Nc2ccccc2NC1=O (configuration not stated)	-0.477	-3.8	7.87*	7.7	103.1	3.3	29.7	?
C=C(C)CSc1nc2c(c(=O)[nH]c(=O)n2C)n1CCC(C)C	0.024	5.4	1.04	-11.3	97.2	19.2	.	.
O=C(NC1CCCC1)c1sc(=S)n2c1[nH]c(=O)c1ccccc12	-1.4	10.5	0.558	-12.3	66.1	11.8	.	.
CC1=C(C#N)C(=O)N(C)C(C)(C)C1	-0.0181	17.2	19.3*	2.0	107.4	-1.0	-10.4	-33.3
CC1Cc2ccccc2N1C(=O)CN1C(=O)NC(C)(c2ccc3c(c2)OCCO3)C1=O (configuration not stated)	1.43	19.8	5.62*	-7.2	117.2	3.2	13.7	-16.6
CC(C)c1ccc(NC(=O)C2CC(=O)N=C(N)S2)cc1 (configuration not stated)	-0.0267	-11.1	-0.414	-11.3	63.0	9.0	.	.
Cc1nc(NC2=NCN(CCc3ccccc3)CN2)nc2c(C)cccc12	-0.845	6.5	0.0347	9.7	96.9	-10.3	.	.
CCOC(=O)C1CCN(c2nc(C)nc3c2oc2ccccc23)CC1	-0.98	10.3	0.899	-9.8	77.5	6.2	.	.
Cc1ccc(Oc2ccc(S(=O)(=O)N3CCOCC3)cc2C(N)=O)c(-n2nc3ccccc3n2)c1	-0.0217	17.3	0.266	-11.2	81.6	28.3	.	.
CN(C)CCNC(=O)C12CC3(C)CC(C)(CC(C)(C3)C1)C2	-0.943	-23.7	3.34*	-30.9	95.5	.	?	-70.3
O=C(Nc1ccn(-c2ccccc2)n1)c1ccc(S(=O)(=O)N2CCCCCC2)cc1	-1.22	16.1	-0.544	-8.5	118.6	14.6	.	.
COc1cc(CSc2nnnn2-c2ccc(C)cc2)cc(OC)c1OC	-2.5*	8.2	5.8*	-23.5	46.4	44.3*	3.54	?
CCOC(=O)C1CCN(C(=O)C2CC(=O)N(c3ccc(C)cc3)C2)CC1 (configuration not stated)	0.617	15.3	-0.0546	1.0	73.0	6.6	.	.
Cc1ccc(/C=c2\sc3nc(-c4ccccc4Br)nn3c2=O)o1	-0.483	15.4	-2.39	6.0	74.1	-1.5	.	.
SMILES	M1 antagonist	MKP-1 inh	M1 ag	Cdc25B block	HER2 expr 66K	HEK293 NFkB inh	M1 agonist conf	M4 agonist ctr
O=C(c1cn(-c2ccccc2)nc1-c1ccc(Cl)s1)N1CCOCC1	-0.248	19.6	7.71*	-6.9	90.4	9.5	-26.6	-26
O=C(C1CCN(S(=O)(=O)c2cccc3cccnc23)CC1)N1CCn2c1nc1ccccc12	6.61*	5.2	22.3*	-10.4	111.0	14.8	-11.4	-43.4
CCCCn1nc(NC(=O)c2cccs2)c2cc3cc(OC)ccc3nc21	0.393	-11.3	6.36*	-5.4	40.2	8.3	-23.9	-24.5
Cc1ccnc(SCC(=O)Nc2sc3c(c2C#N)CCCC3)n1	-2.12	3.2	3.38*	2.6	93.5	24.2	-18.2	?
Cn1c(Br)nc2c1c(=O)n(CC(O)COc1ccccc1)c(=O)n2C (configuration not stated)	0.749	-38.8	0.12	-11.3	102.4	12.0	.	.
O=C(O)c1ccc(Br)c(S(=O)(=O)N2CCCC2)c1	0.428	8.4	-0.508	-9.2	101.0	0.1	.	.
COC(=O)C1=C(N)Oc2cc(C)n(CCCn3ccnc3)c(=O)c2C1c1ccc(Cl)cc1 (configuration not stated)	-0.486	15.1	0.0632	1.6	158.3	16.6	.	.
CCN(CC)C(=O)CSc1nnc(-c2cccnc2)n1CCc1ccccc1	-0.0487	18.2	8.29*	0.6	96.0	9.3	-23.6	-50.6
CCCCCn1c(C(C)NC(=O)CCC)nc2ccccc21 (configuration not stated)	0.197	14.4	0.409	-18.3	102.6	8.7	.	.
CCCCNc1cc(C)nc(NCc2ccccc2)n1	-3.25*	21.7	6.43*	-36.7	51.8	14.9	-10.4	-21.7
COc1ccccc1N1CCN(C(=O)c2ccc(CS(=O)(=O)c3ccccc3OC)o2)CC1	-0.71	19.4	4.52*	-6.6	129.6	0.7	-12.9	?
CC(C)OCCCn1c(=N)c(C(N)=S)cc2c(=O)n3ccccc3nc21	-0.951	-9.4	3.99*	8.2	80.9	.	-10.8	?
CCOC(=O)c1ccc(N2C(=O)CC(SCC(N)C(=O)OCC)C2=O)cc1 (configuration not stated)	0.246	5.3	0.287	-8.4	.	26.3	.	.

Compound activity deposited in PubChem BioAssay by several laboratories.
